pEC50: −log10 of the molar value. Entries after “also recorded” stand apart in the source; their conditions may differ. Where two headings read alike, the source gives them in different places. Each block holds one compound with its values, some of them ahead of it.
Experiments:
AhR [1] = molecular target: T1, AhR (Homo sapiens, UniProt P35869); experiment: AhR antagonist luciferase assay; assay type: cell-based; details: human HG2L6.1c3 cells, 10 μM with 10 nM TCDD
T1 sequence (P35869 11-848): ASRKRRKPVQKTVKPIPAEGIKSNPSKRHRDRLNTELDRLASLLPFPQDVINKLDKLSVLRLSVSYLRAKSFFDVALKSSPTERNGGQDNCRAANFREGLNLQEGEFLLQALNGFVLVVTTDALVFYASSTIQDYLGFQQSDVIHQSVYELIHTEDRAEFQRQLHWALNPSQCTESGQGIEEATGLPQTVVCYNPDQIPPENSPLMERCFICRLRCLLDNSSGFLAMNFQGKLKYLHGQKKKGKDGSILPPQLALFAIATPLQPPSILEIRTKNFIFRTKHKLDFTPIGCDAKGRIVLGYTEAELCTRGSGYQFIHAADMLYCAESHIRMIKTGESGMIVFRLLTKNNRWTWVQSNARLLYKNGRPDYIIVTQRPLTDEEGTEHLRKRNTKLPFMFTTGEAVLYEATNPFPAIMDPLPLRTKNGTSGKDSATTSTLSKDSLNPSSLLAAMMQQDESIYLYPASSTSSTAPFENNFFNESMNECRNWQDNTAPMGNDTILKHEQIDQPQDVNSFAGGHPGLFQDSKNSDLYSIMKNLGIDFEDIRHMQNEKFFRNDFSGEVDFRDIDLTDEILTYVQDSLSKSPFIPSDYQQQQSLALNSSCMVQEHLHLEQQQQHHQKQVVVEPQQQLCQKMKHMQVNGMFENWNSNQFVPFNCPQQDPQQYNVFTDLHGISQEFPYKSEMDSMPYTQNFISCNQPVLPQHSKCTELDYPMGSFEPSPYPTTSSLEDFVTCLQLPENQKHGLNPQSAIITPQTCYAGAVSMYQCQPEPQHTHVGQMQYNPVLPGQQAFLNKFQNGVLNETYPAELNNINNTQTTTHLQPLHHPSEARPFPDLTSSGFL

AhR [2] = molecular target: AhR (Mus musculus, UniProt P30561); experiment: AhR agonist luciferase induction, mouse H1L6.1c2 cells; assay type: cell-based; details: 10 μM; for AhR-dependent luciferase induction, normalised to maximal TCDD response: 24 hours, 1 nM TCDD = 100%; for AhR agonist activity (in words): luciferase
Procedure, shortened: (§1)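 Mouse H1L6.1c2 (from Hepa1c1c7) and human HG2L6.1c3 (from HepG2) hepatoma lines stably carry firefly luciferase under four DREs upstream of the MMTV promoter. Cells were exposed for 24 h at 37°C to test compound (10 mM DMSO stock) in 0.1% DMSO, TCDD (mouse 1 nM, human 10 nM) or vehicle. Cells were PBS-washed and lysed, and luminescence was read. DMSO background was subtracted and values normalised to TCDD = 100%. S.D., n = 3.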

AhR [3] = molecular target: T2, AhR (Rattus norvegicus, UniProt P41738); assay type: cell-based; details: rat H4IIE cells; for antagonistic effect (in words): 10 μM Chr-13 or 1 μM Chr-19 with TCDD, qRT-PCR
T2 sequence (P41738 10-853): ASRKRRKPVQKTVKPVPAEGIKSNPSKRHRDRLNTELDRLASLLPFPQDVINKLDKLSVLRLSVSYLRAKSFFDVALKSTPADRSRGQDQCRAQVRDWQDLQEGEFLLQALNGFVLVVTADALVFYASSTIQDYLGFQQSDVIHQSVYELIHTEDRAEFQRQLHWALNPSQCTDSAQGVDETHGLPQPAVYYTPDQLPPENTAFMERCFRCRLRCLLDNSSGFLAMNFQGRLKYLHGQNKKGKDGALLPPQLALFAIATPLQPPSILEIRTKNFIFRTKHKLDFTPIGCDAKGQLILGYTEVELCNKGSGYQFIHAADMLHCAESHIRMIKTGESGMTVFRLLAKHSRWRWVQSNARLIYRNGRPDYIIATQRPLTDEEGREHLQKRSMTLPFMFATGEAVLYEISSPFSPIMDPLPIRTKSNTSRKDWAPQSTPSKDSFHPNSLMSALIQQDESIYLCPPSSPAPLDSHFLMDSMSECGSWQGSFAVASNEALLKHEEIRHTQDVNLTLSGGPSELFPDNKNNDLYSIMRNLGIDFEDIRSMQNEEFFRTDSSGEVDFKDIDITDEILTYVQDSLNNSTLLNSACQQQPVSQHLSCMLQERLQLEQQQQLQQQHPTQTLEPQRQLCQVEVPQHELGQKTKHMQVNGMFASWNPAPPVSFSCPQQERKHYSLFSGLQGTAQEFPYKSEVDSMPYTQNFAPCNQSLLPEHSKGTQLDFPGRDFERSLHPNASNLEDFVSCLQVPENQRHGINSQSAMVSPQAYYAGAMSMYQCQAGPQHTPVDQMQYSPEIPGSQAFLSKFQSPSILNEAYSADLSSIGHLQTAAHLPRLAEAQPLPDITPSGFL

AhR [4] = molecular target: T2, AhR; experiment: CYP1A1 mRNA induction by qRT-PCR, rat H4IIE cells; details: for concentration inducing ~20% of the maximal response of 10 nM TCDD: rat H4IIE cells, CYP1A1 mRNA
AhR [5] = molecular target: T1, AhR; assay type: cell-based; details: human MCF-7 cells; for antagonistic effect (in words): 100 μM Chr-13 or 10 μM Chr-19 with TCDD
AhR [6] = molecular target: T1, AhR; experiment: CYP1A1 mRNA induction by qRT-PCR, human MCF-7 cells; details: for concentration inducing ~20% of the maximal response of 10 nM TCDD: concentrations up to 100 μM
AhR [7] = details: ref Medjakovic and Jungbauer, 2008; cited from earlier work
AhR [8] = molecular target: T2, AhR
AhR [9] = molecular target: T1, AhR; experiment: AhR agonist luciferase induction, human HG2L6.1c3 cells; assay type: cell-based; details: 10 μM
Procedure, shortened: as §1

AhR [10] = molecular target: T1, AhR
AhR [11] = details: ref Ciolino and Yeh, 1999; cited from earlier work
AhR [12] = molecular target: T1, AhR; details: MCF-7 cells, EROD analysis; ref Ciolino et al. (1999); cited from earlier work
AhR [13] = molecular target: T1, AhR; details: human cells; ref Van der Heiden et al., 2007; cited from earlier work
AhR [14] = molecular target: T2, AhR; details: rat H4IIE cells; ref Van der Heiden et al., 2007; cited from earlier work

Chain of AhR (Mus musculus, UniProt P30561) (P30561 10-805 limits assumed): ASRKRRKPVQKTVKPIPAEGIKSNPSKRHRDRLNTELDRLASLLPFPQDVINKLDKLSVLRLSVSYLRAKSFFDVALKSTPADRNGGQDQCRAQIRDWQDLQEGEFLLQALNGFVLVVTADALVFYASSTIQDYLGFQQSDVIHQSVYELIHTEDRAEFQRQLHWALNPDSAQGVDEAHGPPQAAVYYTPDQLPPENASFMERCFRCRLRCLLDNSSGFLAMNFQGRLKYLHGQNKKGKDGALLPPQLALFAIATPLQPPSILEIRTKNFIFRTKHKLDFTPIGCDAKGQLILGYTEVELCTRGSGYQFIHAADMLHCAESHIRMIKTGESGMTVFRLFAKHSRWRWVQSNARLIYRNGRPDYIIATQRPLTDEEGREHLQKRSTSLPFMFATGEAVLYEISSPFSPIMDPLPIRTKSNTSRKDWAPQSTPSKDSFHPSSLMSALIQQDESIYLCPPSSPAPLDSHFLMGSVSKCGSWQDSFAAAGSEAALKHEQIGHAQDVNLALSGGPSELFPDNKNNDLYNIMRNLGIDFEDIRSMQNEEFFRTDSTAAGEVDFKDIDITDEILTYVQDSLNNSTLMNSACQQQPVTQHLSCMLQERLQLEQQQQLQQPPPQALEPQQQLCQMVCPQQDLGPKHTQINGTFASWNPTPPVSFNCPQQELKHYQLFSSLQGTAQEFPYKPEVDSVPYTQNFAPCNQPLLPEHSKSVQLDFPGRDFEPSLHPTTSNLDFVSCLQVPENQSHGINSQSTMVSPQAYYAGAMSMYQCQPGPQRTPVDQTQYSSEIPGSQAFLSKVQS
Chain of AhR (Mus musculus, UniProt P30561) (P11499 whole entry partner): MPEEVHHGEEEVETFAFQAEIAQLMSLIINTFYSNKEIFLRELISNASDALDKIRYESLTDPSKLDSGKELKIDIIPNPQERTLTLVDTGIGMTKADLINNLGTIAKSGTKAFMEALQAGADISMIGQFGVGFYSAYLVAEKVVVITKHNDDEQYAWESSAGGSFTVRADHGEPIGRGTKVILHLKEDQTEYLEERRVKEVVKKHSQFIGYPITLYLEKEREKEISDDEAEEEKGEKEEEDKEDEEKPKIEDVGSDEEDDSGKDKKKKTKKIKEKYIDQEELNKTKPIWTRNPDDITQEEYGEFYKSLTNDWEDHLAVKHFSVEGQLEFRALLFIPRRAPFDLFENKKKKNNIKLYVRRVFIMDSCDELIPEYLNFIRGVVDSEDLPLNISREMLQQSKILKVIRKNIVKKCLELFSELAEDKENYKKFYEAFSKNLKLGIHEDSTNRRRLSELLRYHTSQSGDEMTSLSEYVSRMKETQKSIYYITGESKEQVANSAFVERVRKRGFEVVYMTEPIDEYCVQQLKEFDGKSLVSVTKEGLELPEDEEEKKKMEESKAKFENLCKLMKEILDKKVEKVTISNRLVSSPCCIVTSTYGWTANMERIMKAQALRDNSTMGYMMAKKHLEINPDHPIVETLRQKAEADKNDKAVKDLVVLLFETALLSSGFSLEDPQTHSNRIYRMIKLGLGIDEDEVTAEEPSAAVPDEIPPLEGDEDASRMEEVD
Chain of AhR (Mus musculus, UniProt P30561) (O08915 whole entry partner): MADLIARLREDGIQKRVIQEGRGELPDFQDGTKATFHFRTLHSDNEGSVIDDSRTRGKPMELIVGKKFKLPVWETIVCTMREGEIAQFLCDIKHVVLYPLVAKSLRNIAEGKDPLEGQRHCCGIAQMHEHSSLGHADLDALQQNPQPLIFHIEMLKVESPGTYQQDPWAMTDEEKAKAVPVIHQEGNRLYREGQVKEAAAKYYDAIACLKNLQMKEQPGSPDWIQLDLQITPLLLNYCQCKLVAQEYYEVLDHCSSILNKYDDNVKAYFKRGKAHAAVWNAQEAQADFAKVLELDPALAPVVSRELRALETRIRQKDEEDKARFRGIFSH

AhR antagonist activity (in words) (AhR [1]): antagonised
SMILES: Nc1oc2ccccc2c(=O)c1-c1ccc(Cl)cc1 [Chr-4]

AhR-dependent luciferase induction, normalised to maximal TCDD response (AhR [2]): 50%
AhR-dependent luciferase induction, normalised to maximal TCDD response (AhR [2]; listed as Chr 13): greater than 30%
AhR agonist activity (in words) (AhR [2]): strong agonist
background induction, % of the maximal induction (AhR [3]; 10 μM Chr-13 added to TCDD C/R curve): ~ 25%
antagonistic effect (in words) (AhR [3]): no antagonistic effects
pEC50 (AhR [4]): 4.38
concentration inducing ~20% of the maximal response of 10 nM TCDD (AhR [4]): 10 µM
reduction of the potency of TCDD (AhR [5]; 100 μM Chr-13): 5 fold
antagonistic effect (in words) (AhR [5]; qRT-PCR): weak antagonist
concentration inducing ~20% of the maximal response of 10 nM TCDD (AhR [6]; human MCF-7 cells, CYP1A1 mRNA): no response was detected
SMILES: COc1ccc2c(=O)c(-c3ccc(Cl)cc3)c(N)oc2c1 [Chr-13, 2-amino-3-(4′-chlorophenyl)-7-methoxychromen-4-one]
AhR antagonist activity (in words) (AhR [1]): antagonised; also recorded: strong antagonist
EC50 (95% Confidence interval) (AhR [6]; human MCF-7 cells, CYP1A1 mRNA, 4 hours, assuming maximal response is reached): could not be obtained; also recorded: No agonistic effect

SMILES: COc1ccc(-c2coc3cc(O)cc(O)c3c2=O)cc1 [Biochanin A]
less potent than TCDD (AhR [7]): 100 fold

SMILES: COc1ccc(-c2cc3cc(Cl)ccc3oc2=O)cc1 [Chr-19, 6-Chloro-3-(4′-methoxy)phenylcoumarin]
AhR agonist activity (in words) (AhR [2]): weak agonist
antagonistic effect (in words) (AhR [3]): no shift of the TCDD curve to the right
AhR antagonist activity (in words) (AhR [1]): antagonised; also recorded: antagonist
pEC50 (AhR [8]): 5.11
more potent in rat H4IIE than in human MCF-7 cells (AhR [8]): approximately 20 fold
concentration inducing ~20% of the maximal response of 10 nM TCDD (AhR [4]): 1 µM
AhR agonist activity (in words) (AhR [9]): induced significant levels; also recorded: weak agonist
pEC50 (AhR [10]): 3.85
reduction of the potency of TCDD (AhR [5]; 10 μM Chr-19): 3 fold
antagonistic effect (in words) (AhR [5]; qRT-PCR): weak antagonist
reduction of the response to 10 nM TCDD (AhR [5]; qRT-PCR, 10 μM): 10%
concentration inducing ~20% of the maximal response of 10 nM TCDD (AhR [6]; human MCF-7 cells, CYP1A1 mRNA): 10 µM

SMILES: O=c1c(O)c(-c2ccccc2)oc2cc(O)cc(O)c12 [galangin]
AhR activity (in words) (AhR [11]): AhR antagonist

SMILES: O=c1c(O)c(-c2ccc(O)cc2)oc2cc(O)cc(O)c12 [kaempferol]
AhR activity (in words) (AhR [12]): antagonist

SMILES: Clc1cc2c(cc1Cl)Oc1cc(Cl)c(Cl)cc1O2 [TCDD, 2,3,7,8-tetrachlorodibenzo-p-dioxin, reference compound]
pEC50 (AhR [4]): 9.95
pEC50 (AhR [6]): 9.18
potency lower in human MCF-7 than in rat H4IIE cells (AhR [6]; ratio of CYP1A1 mRNA EC50s, p<0.0001): 6 fold

SMILES: O=c1cc(-c2ccccc2)oc2cc(O)cc(O)c12 [chrysin]
AhR activity (in words) (AhR [13]): partial agonist
AhR antagonistic effect (in words) (AhR [14]): no antagonistic effects

SMILES: O=c1c(O)c(-c2ccc(O)c(O)c2)oc2cc(O)cc(O)c12 [quercetin, Quercetin]
AhR activity (in words) (AhR [12]): AhR agonist

Source: PMC3515069 (Toxicology, 2012)
